Experimental data taken from ChEMBL document CHEMBL3861950, “Design, synthesis and evaluation of novel 19F magnetic resonance sensitive protein tyrosine phosphatase inhibitors” (Medchemcomm, 2016).

What was measured:
[1] = molecular target: T1, Tyrosine-protein phosphatase non-receptor type 11 (Homo sapiens, UniProt Q06124); assay: Inhibition of recombinant SHP2 (unknown origin) using pNPP as substrate by spectrophotometric method
T1 sequence (Q06124 whole entry): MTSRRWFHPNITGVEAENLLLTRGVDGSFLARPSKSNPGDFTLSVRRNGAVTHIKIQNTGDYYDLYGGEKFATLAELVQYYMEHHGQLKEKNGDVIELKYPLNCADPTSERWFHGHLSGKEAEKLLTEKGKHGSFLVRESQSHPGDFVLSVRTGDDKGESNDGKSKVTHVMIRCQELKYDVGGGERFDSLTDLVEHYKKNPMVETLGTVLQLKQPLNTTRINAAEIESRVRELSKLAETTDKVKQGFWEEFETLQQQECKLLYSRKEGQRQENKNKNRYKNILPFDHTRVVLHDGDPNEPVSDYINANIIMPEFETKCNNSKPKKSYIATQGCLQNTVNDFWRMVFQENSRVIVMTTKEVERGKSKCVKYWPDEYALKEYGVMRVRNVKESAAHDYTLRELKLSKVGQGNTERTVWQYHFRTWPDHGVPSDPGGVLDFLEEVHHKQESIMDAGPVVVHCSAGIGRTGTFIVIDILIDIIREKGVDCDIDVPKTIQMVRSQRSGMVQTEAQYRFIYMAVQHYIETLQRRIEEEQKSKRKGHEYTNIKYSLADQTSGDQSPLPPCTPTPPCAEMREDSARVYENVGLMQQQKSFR
Method in brief: (§1)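 Recombinant PTP prepared in-house, assayed with pNPP substrate in 50 mM 3,3-dimethylglutarate buffer pH 7.0 containing 1 mM EDTA and 150 mM NaCl at 25 °C, in 96-well format. p-Nitrophenol product was quantified by absorbance at 405 nm. Non-enzymatic pNPP hydrolysis was corrected using a no-enzyme control.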

[2] = molecular target: T2, Receptor-type tyrosine-protein phosphatase C (Homo sapiens, UniProt P08575); assay: Inhibition of recombinant CD45 (unknown origin) using pNPP as substrate by spectrophotometric method; method in brief: as §1
T2 sequence (P08575 whole entry): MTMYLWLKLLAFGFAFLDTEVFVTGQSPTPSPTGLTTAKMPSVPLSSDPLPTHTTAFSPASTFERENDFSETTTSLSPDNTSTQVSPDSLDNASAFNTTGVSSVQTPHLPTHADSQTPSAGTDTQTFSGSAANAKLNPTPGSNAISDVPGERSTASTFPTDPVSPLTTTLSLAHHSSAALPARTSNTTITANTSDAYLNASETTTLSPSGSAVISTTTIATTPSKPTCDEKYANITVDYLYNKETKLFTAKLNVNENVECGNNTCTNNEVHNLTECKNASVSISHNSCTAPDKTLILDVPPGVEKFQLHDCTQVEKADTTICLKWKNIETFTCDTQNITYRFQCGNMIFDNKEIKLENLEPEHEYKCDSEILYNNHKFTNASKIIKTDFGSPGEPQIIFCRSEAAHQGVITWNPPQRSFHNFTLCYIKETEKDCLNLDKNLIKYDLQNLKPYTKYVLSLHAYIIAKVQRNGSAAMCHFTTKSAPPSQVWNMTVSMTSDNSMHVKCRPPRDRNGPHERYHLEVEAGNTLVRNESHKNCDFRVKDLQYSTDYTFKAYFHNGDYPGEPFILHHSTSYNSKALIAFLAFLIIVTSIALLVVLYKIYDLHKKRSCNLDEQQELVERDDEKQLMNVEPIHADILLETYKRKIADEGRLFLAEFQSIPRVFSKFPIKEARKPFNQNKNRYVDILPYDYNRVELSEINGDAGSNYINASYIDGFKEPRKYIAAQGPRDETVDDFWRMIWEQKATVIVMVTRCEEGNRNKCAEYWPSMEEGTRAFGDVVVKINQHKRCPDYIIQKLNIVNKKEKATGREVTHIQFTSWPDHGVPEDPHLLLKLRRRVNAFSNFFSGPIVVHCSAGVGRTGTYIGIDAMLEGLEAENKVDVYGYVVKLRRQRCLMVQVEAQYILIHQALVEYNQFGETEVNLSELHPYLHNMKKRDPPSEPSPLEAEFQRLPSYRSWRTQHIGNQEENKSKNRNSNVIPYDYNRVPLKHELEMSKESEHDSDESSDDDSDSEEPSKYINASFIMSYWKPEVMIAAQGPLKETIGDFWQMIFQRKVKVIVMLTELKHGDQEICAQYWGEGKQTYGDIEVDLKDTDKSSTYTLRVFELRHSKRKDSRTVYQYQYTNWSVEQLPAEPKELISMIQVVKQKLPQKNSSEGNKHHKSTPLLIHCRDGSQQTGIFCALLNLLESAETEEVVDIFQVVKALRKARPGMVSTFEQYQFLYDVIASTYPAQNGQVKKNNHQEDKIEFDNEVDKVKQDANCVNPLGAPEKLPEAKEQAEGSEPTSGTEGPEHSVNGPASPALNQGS

[3] = molecular target: T3, Tyrosine-protein phosphatase non-receptor type 22 (Homo sapiens, UniProt Q9Y2R2); assay: Inhibition of recombinant LYP (unknown origin) using pNPP as substrate by spectrophotometric method; method in brief: as §1
T3 sequence (Q9Y2R2 whole entry): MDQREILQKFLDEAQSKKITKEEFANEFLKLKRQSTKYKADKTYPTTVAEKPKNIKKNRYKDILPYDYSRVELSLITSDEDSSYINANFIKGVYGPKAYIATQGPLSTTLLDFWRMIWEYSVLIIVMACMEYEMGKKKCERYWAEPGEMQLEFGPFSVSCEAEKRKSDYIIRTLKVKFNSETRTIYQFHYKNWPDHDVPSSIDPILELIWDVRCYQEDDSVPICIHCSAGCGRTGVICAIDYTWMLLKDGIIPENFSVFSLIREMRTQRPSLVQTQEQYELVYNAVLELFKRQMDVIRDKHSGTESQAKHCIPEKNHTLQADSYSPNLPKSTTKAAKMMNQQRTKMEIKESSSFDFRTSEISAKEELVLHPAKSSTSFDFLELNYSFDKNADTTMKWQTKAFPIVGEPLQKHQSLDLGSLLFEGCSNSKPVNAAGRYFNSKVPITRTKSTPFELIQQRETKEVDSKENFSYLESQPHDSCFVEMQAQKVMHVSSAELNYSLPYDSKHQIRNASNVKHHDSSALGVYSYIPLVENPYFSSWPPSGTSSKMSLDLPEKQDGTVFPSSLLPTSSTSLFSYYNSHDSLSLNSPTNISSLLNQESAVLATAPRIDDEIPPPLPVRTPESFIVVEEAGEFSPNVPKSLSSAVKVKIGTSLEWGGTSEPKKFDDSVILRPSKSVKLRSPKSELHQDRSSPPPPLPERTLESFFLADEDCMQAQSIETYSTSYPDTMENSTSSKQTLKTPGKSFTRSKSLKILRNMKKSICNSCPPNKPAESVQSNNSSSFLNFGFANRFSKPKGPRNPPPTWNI

[4] = Selectivity ratio of IC50 for recombinant SHP2 (unknown origin) to IC50 for recombinant Mycobacterium tuberculosis PTPB
[5] = Selectivity ratio of IC50 for recombinant PTP1B (unknown origin) to IC50 for recombinant Mycobacterium tuberculosis PTPB
[6] = Selectivity ratio of IC50 for recombinant CD45 (unknown origin) to IC50 for recombinant Mycobacterium tuberculosis PTPB

Work on `Cc1ccc(S(=O)(=O)NNC(=O)COc2ccc3cc(C(O)(C(F)(F)F)C(F)(F)F)c(O)cc3c2)cc1` yielded an IC50 [1] of 20.3 µM, an IC50 [2] of 16.1 µM and an IC50 [3] of 15.4 µM. It also gave a Ratio IC50 [4] of over 7, a Ratio IC50 [5] of over 7 and a Ratio IC50 [6] of over 7.
